In ChEMBL document CHEMBL1126076, “Synthesis and thromboxane A2/prostaglandin H2 receptor antagonistic activity of phenol derivatives” (J Med Chem, 1992) one finds IC50 and inhibition in vivo data, which are given here for 22 compounds.

SMILES strings stand for the structures.

In general, IC50 refers to the midpoint of a concentration-inhibition curve.

Test [1] concerns Thromboxane A2 receptor (Cavia porcellus). Nature of the test: Inhibition of specific binding of [3H]U-46619 to TXA2/PGH2 receptor in guinea pig platelet membrane.
The species entered for test [2] is Oryctolagus cuniculus. Nature of the test: Concentration required to reduced U-46619-induced contraction of the rabbit aorta by 50%. Format: functional.
Test [3] deals with Rattus norvegicus. Put plainly: Compound was tested in vivo for the inhibition of U-46619-induced bronchoconstriction in rat, 1 hr after oral administration at a dose of 5 mg/Kg. Format: functional. To be noted: read-out: Inhibition. An outline of the steps: (§1)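 Male Sprague-Dawley rats received drug suspended in 5% gum arabic orally 1 h before U-46619 (30 µg/kg, iv). Bronchoconstriction was recorded by the Konzett-Rössler method and expressed as percent inhibition versus control, tested with Dunnett's test.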

Test [4] relates to Cavia porcellus. Put plainly: Compound was tested in vivo for the inhibition of U-46619-induced bronchoconstriction in guinea pig, 1 hr after oral administration at a dose of 5 mg/Kg. To be noted: PIG1, po, read-out: Inhibition. Format: functional. An outline of the steps:
(§2)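 Guinea pigs received drug suspended in 5% gum arabic orally 1 h before U-46619 challenge. The result is percent inhibition of bronchoconstriction versus control, tested with Dunnett's test.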

Test [5] is filed under the species Homo sapiens. Nature of the test: Concentration required to reduced U-46619-induced aggregation of human platelet by 50%. Format: functional. An outline of the steps:
(§3)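 Healthy male volunteers, medication-free for at least 10 days, gave blood into 3.8% sodium citrate. PRP was adjusted to 400000 platelets/µL with PPP, preincubated at 37 °C for 2 min, then given drug or vehicle for 2 min. Aggregation was triggered with submaximal U-46619 (1–3 µM) and read photometrically (Born).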

The subject of test [6] is Cavia porcellus. Put plainly: compound was tested in vivo for the inhibition of U-46619-induced bronchoconstriction in guinea pig, 1 hr after oral administration at a dose of 1.25 mg/Kg. Type of test: functional. To be noted: PIG1, po. An outline of the steps:
as §2

Test [7] is filed under the species Oryctolagus cuniculus. Put plainly: Concentration required to reduced U-46619-induced contraction of the rabbit aorta by 50%.(values in parentheses are 95% confidence limits). Format: functional.
The species named for test [8] is Cavia porcellus. Put plainly: Compound was evaluated for inhibition of specific binding of [3H]U-46619 to guinea pig platelet membrane. Type of test: functional. The procedure, abridged: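 Guinea pig blood was drawn by cardiac puncture into 0.315% citrate plus 1 mM aspirin (final). PRP platelets were washed in 25 mM Tris-HCl/5 mM MgCl2 pH 7.4, sonicated, and the 100000 g pellet used at 1 mg/mL protein. Membranes were incubated with 4 nM [3H]U-46619 and drug at 25 °C for 30 min, then filtered and counted. The IC50 is for specific binding, with 2–6 replicates per dose.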

The species named for test [9] is Homo sapiens. Nature of the test: Concentration required to reduced U-46619-induced aggregation of human platelet by 50%.(values in parentheses are 95% confidence limits). Format: functional. An outline of the steps: as §3
For test [10], the system named is Cavia porcellus. Put plainly: The compound was tested in vivo for the inhibition of U-46619-induced bronchoconstriction in guinea pig, 1 hr after oral administration at a dose of 5 mg/Kg. Type of test: functional. The conditions noted are these: PIG1, po. The procedure, abridged:
as §2

The test system of test [11] is Rattus norvegicus. Nature of the test: The compound was tested in vivo for the inhibition of U-46619-induced bronchoconstriction in rat, 1 hr after oral administration at a dose of 5 mg/Kg. Format: functional. The procedure, abridged:
as §1

Test [12] deals with Cavia porcellus. Put plainly: The compound was tested in vivo for the inhibition of U-46619-induced bronchoconstriction in guinea pig, 1 hr after oral administration at a dose of 1.25 mg/Kg. To be noted: PIG1, po. Type of test: functional. An outline of the steps:
as §2

In test [13] the test system is Cavia porcellus. Nature of the test: The compound was tested in vivo for the inhibition of U-46619-induced bronchoconstriction in guinea pig, 1 hr after oral administration at a dose of 0.31 mg/Kg. Type of test: functional. The conditions noted are these: PIG1, po. An outline of the steps:
as §2

Test [14] is filed under the species Oryctolagus cuniculus. Nature of the test: Concentration required to reduced U-46619-induced contraction of the rabbit aorta by 50%. Format: functional.
For test [15], the system named is Rattus norvegicus. Put plainly: The compound was tested in vivo for the inhibition of U-46619-induced bronchoconstriction in rat, 1 hr after oral administration at a dose of 1.25 mg/Kg. Type of test: functional. An outline of the steps: as §1
The species named for test [16] is Homo sapiens. Put plainly: Concentration required to reduced U-46619-induced aggregation of human platelet by 50%. Type of test: functional. An outline of the steps:
as §3

Regarding `Cc1c(C)c(C(=O)O)c(C)c(C(CCCCCC(=O)O)c2ccc(F)cc2)c1O` (stereo unspecified), in test [1], the IC50 turned out to be 3200 nM.

Consider `Cc1c(C)c(CCO)c(C)c(C(CCCCCC(=O)O)c2ccc(F)cc2)c1O` (stereo unspecified), for which the IC50 in test [1] came out at 250 nM.

Consider `Cc1c(C)c2c(c(C(CCCCCC(=O)O)c3ccc(F)cc3)c1O)CCCC2=O` (stereo unspecified), for which the IC50 in test [1] was 76 nM.

Regarding `Cc1cc(C)c(C(CCCCCC(=O)O)c2ccc(F)cc2)c(O)c1C` (stereo unspecified), the 50% inhibitory concentration (IC50) in test [1] was determined as 450 nM.

As to `Cc1c(O)c(C(CCCCCC(=O)O)c2ccc(F)cc2)c(C)c2c1CCC2` (stereo unspecified), the IC50 turned out to be 230 nM in test [2], 49 nM in [1] and 310 nM in test [5]. The inhibition in vivo at 5 mg/kg in test [3] was 48%; in test [4], 76%. Moreover, the inhibition in vivo at 1.25 mg/kg in test [6] is 37%.

The compound `Cc1c(C)c(Br)c(C)c(C(CCCCCC(=O)O)c2ccc(F)cc2)c1O` (stereo unspecified) yielded an IC50 in test [1] of 200 nM.

For the compound `Cc1c(C)c2c(c(C(CCCCCC(=O)O)c3ccc(F)cc3)c1O)CCC2` (stereo unspecified), the half-inhibitory concentration (IC50) in [1] is 160 nM.

Consider `CC(=O)c1c(C)c(C)c(O)c(C(CCCCCC(=O)O)c2ccc(F)cc2)c1C` (stereo unspecified), for which the half-inhibitory concentration (IC50) came to 270 nM in [7], 80 nM in test [8], 69 nM in test [9] and 80 nM in [1]. Besides, the inhibition in vivo at 5 mg/kg in test [10] stood at 76%; in test [11] it was 42%. Besides, the inhibition in vivo at 1.25 mg/kg in test [12] amounted to 22%.

With `Cc1c(C)c(C=O)c(C)c(C(CCCCCC(=O)O)c2ccc(F)cc2)c1O` (stereo unspecified), the inhibition in vivo at 0.31 mg/kg in test [13] stood at 33%. Besides, the values for the IC50 in test [8], in test [14] and in [16] were 4.4 nM, 10 nM and 310 nM, respectively. Further, the inhibition in vivo at 1.25 mg/kg in [15] was less than 54%; in [12] it was less than 67%. Further, the inhibition in vivo at 5 mg/kg in test [10] amounted to 84%; in test [11] it was 68%.

As for `Cc1c(C)c(CO)c(C)c(C(CCCCCC(=O)O)c2ccc(F)cc2)c1O` (stereo unspecified), the concentration for half-maximal inhibition (IC50) in test [7] came out at 32 nM; in test [9], 79 nM; in test [1], 32 nM. Also, the inhibition in vivo at 0.31 mg/kg in test [13] worked out at 57%. Also, the inhibition in vivo at 1.25 mg/kg in test [15] is less than 40%. Further, the inhibition in vivo at 5 mg/kg in [11] is less than 65%.

In turn, `COCc1c(C)c(C)c(O)c(C(CCCCCC(=O)O)c2ccc(F)cc2)c1C` (stereo unspecified) returned an IC50 in test [1] of 340 nM.

In the case of `Cc1c(C)c(C)c(C(CCCCCC(=O)O)c2ccc(F)cc2)c(O)c1C` (stereo unspecified), in test [1], the half-inhibitory concentration (IC50) worked out at 130 nM.

For `Cc1c(C)c(C=O)c(C)c(C(CCCCCC(=O)O)c2ccccc2)c1O` (stereo unspecified), the half-inhibitory concentration (IC50) in test [14] stood at 190 nM; in test [16] it was 1400 nM. In addition, the inhibition in vivo at 5 mg/kg in [10] stood at 30%.

For `Cc1c(C)c(CO)c(C)c(C(CCCCCC(=O)O)c2ccccc2)c1O` (stereo unspecified), in test [1], the IC50 was determined as 820 nM.

With `CCCCC(=O)c1c(C)c(C)c(O)c(C(CCCCCC(=O)O)c2ccc(F)cc2)c1C` (stereo unspecified), the IC50 in test [1] turned out to be 190 nM.

The compound `Cc1c(O)c(C(CCCCCC(=O)O)c2ccc(F)cc2)c(C)c2c1CC(=O)C2` (stereo unspecified) came in with a concentration for half-maximal inhibition (IC50) in test [1] of 79 nM. Besides, the inhibition in vivo at 5 mg/kg in test [10] is less than 42%.

Take `O=C(O)Cc1ccc(CCNS(=O)(=O)c2ccc(Cl)cc2)cc1` [DALTROBAN]: the IC50 in test [14] is 120 nM; in test [1] it was 62 nM; in test [16] it was 640 nM. The values for the inhibition in vivo at 5 mg/kg in test [10] and in test [11] were less than 84% and less than 73%, respectively. Also, the inhibition in vivo at 1.25 mg/kg in [12] turned out to be 36%.

For the compound `Cc1c(C)c2c(c(C(CCCCCC(=O)O)c3ccc(F)cc3)c1O)CCC2=O` (stereo unspecified), the IC50 was determined as 27 nM in test [7], 13 nM in test [8], 78 nM in [9] and 13 nM in [1]. For the same compound, the inhibition in vivo at 0.31 mg/kg in [13] is -3%. In addition, the figures for the inhibition in vivo at 1.25 mg/kg in [15] and in [12] were less than 50% and 59%, respectively. In addition, the inhibition in vivo at 5 mg/kg in test [10] was less than 95%; in test [11], 78%.

With `Cc1c(C)c(Cl)c(C)c(C(CCCCCC(=O)O)c2ccc(F)cc2)c1O` (stereo unspecified), in test [1], the IC50 worked out at 840 nM.

With `Cc1c(C)c(C(CCCCCC(=O)O)c2ccc(F)cc2)c(O)c(C)c1CO` (stereo unspecified), the IC50 in test [1] stood at 650 nM.

Regarding `CC(=O)c1c(C)c(C)c(C(CCCCCC(=O)O)c2ccc(F)cc2)c(O)c1C` (stereo unspecified), the IC50 in test [1] was 250 nM.

In [1], `Cc1cc(C)c(O)c(C(CCCCCC(=O)O)c2ccc(F)cc2)c1C` (stereo unspecified) yielded an IC50 of 240 nM.
